Among the data in ChEMBL document CHEMBL2069191, “Antitrypanosomal and antioxidant properties of 4-hydroxycoumarins derivatives” (2012) are Activity and inhibition values, retold here.

Active and inactive are the calls of the source. No cut-off for these calls is given here.

Holding throughout (assay type): functional
A short description of assay [1]: Antioxidant activity against APPH radical assessed as trolox equivalent incubated for 15 mins prior to APPH addition measured every 1 min by 120 mins by fluorescein-based ORAC method. Put shortly:
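Peroxyl-radical scavenging by ORAC-FL. Fluorescein (40 nM final) and compound in methanol (0.3–2 M range, as printed) in 75 mM sodium phosphate buffer pH 7.4. Preincubated 15 min at 37 °C, then AAPH (18 mM final) added. Fluorescence read at ex 485/em 528 nm every 1 min for 120 min. Area under the decay curve calculated, expressed relative to trolox. Means SD.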

A short description of assay [2]: Antioxidant activity assessed as inhibition of hydroxyl radical production at 1 mM after 5 mins by ESR spectrophotometry. Put shortly: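 Hydroxyl radical generated in N,N-dimethylformamide with NaOH (3 mM final), DMPO spin trap (30 mM final) and 30% hydrogen peroxide. Compounds at 1 mM final. EPR spectrum recorded after 5 min of reaction, with % scavenging derived from it.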

Another assay concerns Trypanosoma cruzi. Nature of the assay: Antitrypanosomal activity against trypomastigote stage of Trypanosoma cruzi Dm28c at 10 umol/L after 24 hrs by MTT assay. Put shortly: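 Parasites at 10⁷ per mL exposed to compound in DMSO ([…] final as printed, DMSO below 0.1% v/v) for 24 h at 37 °C. Nifurtimox served as positive control. Colorimetric read-out of viable parasites by absorbance at 570 nm.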

With `O=c1c(O)c(-c2ccc(O)c(O)c2)oc2cc(O)cc(O)c12`, the Activity in assay [1] came out at 7.28 equiv.
The inhibition is the change of the read-out against control, counted positive when it falls. Turning to `O=c1oc2ccccc2c(O)c1-c1cccc(O)c1`, the Activity in assay [1] stood at 4.9 equiv; in the assay with Trypanosoma cruzi it was 3.9%. Further, the inhibition in assay [2] was determined as 40.2%.
Consider `O=c1oc2ccccc2c(O)c1-c1ccccc1`, for which the Activity was found to be 4.4 equiv in assay [1] and 21.1% with Trypanosoma cruzi. Also, the inhibition in assay [2] amounted to 45.1%.
With `CC1CS(=O)(=O)CCN1/N=C/c1ccc([N+](=O)[O-])o1` (centres undefined) [NIFURTIMOX], the Activity in the assay with Trypanosoma cruzi is listed as 52.5%.
In the case of `COc1ccc(-c2c(O)c3ccccc3oc2=O)cc1`, the Activity in assay [1] turned out to be 5.7 equiv; in the assay with Trypanosoma cruzi, 1.6%. The inhibition in assay [2] came to 46.3%.
For `O=c1oc2ccccc2c(O)c1-c1ccc(Cl)cc1`, in that order: 3.9 equiv, 30.7% and 31.3%.
As to `Oc1cc(O)c2c(c1)OC(c1ccc(O)c(O)c1)C(O)C2` (centres undefined), the Activity in assay [1] was found to be 6.76 equiv.
For `Cc1ccc(-c2c(O)c3ccccc3oc2=O)cc1`, the Activity in assay [1] came out at 6.5 equiv; in the assay with Trypanosoma cruzi, 16.7%. In addition, the inhibition in assay [2] is 34.6%.
In the same order, the values of `O=c1cc(O)c2ccccc2o1` are 4.2 equiv, “inactive” and 61.9%.
For `O=c1oc2ccc(Cl)cc2c(O)c1-c1cccc(O)c1`, in that order: 7.7 equiv, “inactive” and 100%.
